Source: PubChem
This is a sample that favours compounds with a hit; in the whole collection about 3.7% have one here.
KCNK9 inh: KCNK9 potassium channel inhibitors, primary screen, HEK293 cells, thallium flux; B-score at 10 µM; AID 488922, 2010; 1.2% of 310,000 active; FluxOR thallium flux fluorescence; hits give low values;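 active means ratio B-score over 3 SD below the library mean, with starting fluorescence within 5 SD of its mean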;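 further: negative B-score means less thallium flux so channel inhibition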
KCNK3 inh: human KCNK3 channel inhibitors, primary screen, CHO cells, FluxOR thallium flux, B-score | AID 602410, 2012 | B-score at 10 µM | 0.84% of 340,000 active | FluxOR fluorescence; hits give low values;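 active means B-score under library mean minus 4 SD, starting fluorescence ratio at most library mean plus 5 SD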;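 further: more negative B-score means stronger inhibition of thallium flux through KCNK3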
Target sequence (O14649 whole entry, looked up): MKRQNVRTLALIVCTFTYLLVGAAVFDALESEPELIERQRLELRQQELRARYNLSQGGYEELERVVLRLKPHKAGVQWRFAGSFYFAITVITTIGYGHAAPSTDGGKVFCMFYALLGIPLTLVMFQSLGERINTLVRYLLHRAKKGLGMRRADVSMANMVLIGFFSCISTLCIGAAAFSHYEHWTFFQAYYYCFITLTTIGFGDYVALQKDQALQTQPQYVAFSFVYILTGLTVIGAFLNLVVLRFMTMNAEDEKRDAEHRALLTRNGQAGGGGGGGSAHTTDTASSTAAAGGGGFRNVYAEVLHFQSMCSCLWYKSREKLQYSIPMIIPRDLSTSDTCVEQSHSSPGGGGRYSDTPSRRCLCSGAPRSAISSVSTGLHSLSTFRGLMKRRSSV
Kir21 inh: inhibitors of mouse Kir2.1 inward-rectifier potassium channel; Inward rectifier potassium channel 2 (Mus musculus), P35561; HEK293-Kir2.1, FluxOR thallium flux fluorescence; hits give low values; B-score at 10 µM; 0.85% of 310,000 active; AID 1672, 2009;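 active means fluorescence ratio B-score at or below minus 3 SD of library scores, with starting-brightness B-score within 2 SD, cut at about -4.2 in these data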;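 further: channel flux triggered by added potassium and thallium sulfate stimulus; B-score of peak minus minimum fluorescence over baseline after thallium stimulus; more negative B-score means stronger Kir2.1 block with less thallium influx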
hERG rescue: hERG rescue from dofetilide block, primary screen, cell-based, CHO-hERG, FluxOR thallium flux, dofetilide IC70; Voltage-gated inwardly rectifying potassium channel KCNH2 (Homo sapiens), Q12809; dofetilide IC70 present; activation (rescue from dofetilide block), less the hit threshold, % at 10 µM; 0.51% of 310,000 active; AID 1511, 2009;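 active means activation above the mean of controls blocked by dofetilide plus 5 SD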;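 further: thallium influx through hERG after potassium depolarization seen as dye fluorescence rise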
KCNQ1 inh: inhibitors of human KCNQ1 channel, primary screen, cell-based, thallium flux, high-throughput. Potassium voltage-gated channel subfamily KQT member 1 (Homo sapiens), P51787. CHO-K1 KCNQ1, FluxOR thallium flux fluorescence; hits give high values. B-score at 10 µM. 1.3% of 310,000 active. AID 2642, 2010;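 active means compounds whose thallium flux B-score, printed positive for inhibition, exceeds three library SD while starting fluorescence stays within three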;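 further: channel opened by potassium depolarization with thallium stimulus after 20 min compound exposure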
KCNQ1 pot: potentiators or activators of KCNQ1 channel, primary screen, cell-based, thallium flux, high-throughput; CHO-K1 KCNQ1, thallium flux FluxOR fluorescence; hits give high values; B-score at 10 µM; 0.35% of 310,000 active; AID 2648, 2010;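 active means fluorescence ratio B-score, a plate-corrected score, at least three library SD, with initial intensity B-score within 5 SD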
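Material: CHO-K1 cells stably expressing KCNQ1. Medium: assay buffer for compound exposure, DMSO matched across wells. Reagent: K+/Tl+ depolarizing stimulus. Compound dosing: single-concentration screen. Times: 37 °C overnight plating, 90-min dark dye load, 20-min compound pretreatment. Technique: FluxOR Tl+ flux fluorescence.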
Active calls of the source: *; i = inactive; / = not tested or not shown; ! = a repeat was not active.

SMILES	KCNK9 inh	KCNK3 inh	Kir21 inh	hERG rescue	KCNQ1 inh	KCNQ1 pot
CCCCn1c(N)c(N(CC(C)C)C(=O)c2oc3ccc(Br)cc3c2C)c(=O)[nH]c1=O	i	i	2.2	-10	i	i
COc1ccc([N+](=O)[O-])cc1NC(=S)NC(NC(=O)C(c1ccccc1)c1ccccc1)C(Cl)(Cl)Cl (configuration not stated)	i	i	-0.18	-11	14*	i
CCn1c(=O)c(CCC(=O)NCCN2CCOCC2)c(C)c2c(C)nn(-c3ccccc3)c21	i	i	-1.6	-10	i	i
O=C(NCc1ccco1)c1cc2sccc2n1Cc1ccccc1	-6.9*	i	-0.47	-7	i	i
CCOc1ccc(CNCCc2ccc(S(N)(=O)=O)cc2)cc1	i	i	0.39	-4	i	i
Fc1ccccc1N1CCN(c2nc(-c3cccs3)nc3ccccc23)CC1	-7.6*	i	2.2	-16	i	i
O=C(NC(=S)Nc1ccccc1N1CCCC1)c1ccccc1Br	i	i	0.52	14*	i	16*
O=C(COC(=O)C1CCN(c2ccc(C(F)(F)F)cn2)CC1)NCc1cccc(Cl)c1	/	i	/	/	/	/
CN(C(=O)c1cc2n(n1)C(C(F)(F)F)CC(c1ccco1)N2)c1ccccc1 (configuration not stated)	-6.7*	i	-0.21	-3	i	i
c1ccc(-c2cc(N3CCOCC3)nc3ccccc23)cc1	i	i	-0.88	-5	6*	i
CCn1c(=S)[nH]c2sc3c(c2c1=O)CCCC3	i	i	0.01	16*	i	35*
COc1ccc(-c2c(C#N)c(SCc3c(C)noc3C)nc3c2C(=O)CC(C)(C)C3)cc1	i	i	-0.45	-6	i	i
CCC(=O)N1CCc2cc(Br)cc(S(=O)(=O)N3CCC(C(=O)NC(C)C)CC3)c21	i	i	-1.4	-6	i	i
O=C(Nc1ccc(F)c(S(=O)(=O)N2CCOCC2)c1)C1CCCCC1	/	i	/	/	/	/
O=C(NCCCN1CCOCC1)c1cc2c([nH]c3ccccc32)c(-c2cccc(Br)c2)n1	i	i	-0.14	-30	8*	i
O=C(COc1c(F)c(F)c(C(F)(F)F)c(F)c1F)Nc1ccc(N2CCOCC2)c(Cl)c1	i	i	1.2	-5	i	i
COc1cc(CN(C)c2ncnc3sccc23)ccc1OC(F)F	i	i	0.35	-20	i	i
O=C(CCCc1ccccn1)c1cccc2ccccc12	/	i	/	/	/	/
COc1ccc(CC(=O)Nc2ccc(S(=O)(=O)N3CCCC3)cc2)c(OC)c1	/	i	/	/	/	/
CCOc1cccc(/C=N/NC(=O)c2cc(C3CC3)[nH]n2)c1O	i	i	0.28	-9	i	i
COc1ccccc1NS(=O)(=O)c1ccc(O)c(C(=O)OCC(=O)c2ccc(Cl)cc2Cl)c1	i	i	0.24	-5	i	i
CC(C)c1ccc(OCC(=O)N(Cc2ccccc2)c2ccccn2)cc1	i	i	0	-8	i	i
O=C(/C=C/c1ccccc1)n1cnnc1SC/C=C/c1ccccc1	i	i	-6.9*	-5	i	i
CCn1c(CNc2ccc(Cl)cc2)nnc1SCc1ccc(Cl)cc1	i	i	-5*	-7	i	i
CCOCCCNCc1ccc(OCc2ccccc2Cl)cc1	i	i	-4.3*	-6	i	i
SMILES	KCNK9 inh	KCNK3 inh	Kir21 inh	hERG rescue	KCNQ1 inh	KCNQ1 pot
O=C(O/N=C1\CCS(=O)(=O)c2sccc21)C1CC1	i	i	1.3	5.0*	i	i
Cc1sc2nc(C(C)C)nc(SCC(=O)N3CCN(C(=O)c4ccco4)CC3)c2c1C	i	i	-0.21	-2	i	i
CC(C)Nc1nc(Oc2ccc(Cl)cc2Cl)cc(C(F)(F)F)n1	i	i	1.6	-10	7*	i
Cc1cc(Cl)c(S(=O)(=O)N/N=C/c2ccc3c(c2)OCO3)c(Cl)c1	i	i	0.88	-11	10*	i
Cc1ccc(-c2c(=O)n(O)c3ccccc3[n+]2[O-])cc1	i	i	0.14	-1	i	17*
O=Nc1[nH]c(=O)c(/C=C(\O)c2ccccc2)nc1NO	i	i	-1.8	-11	i	i
CC(C)(C)C1=CC=C(C(C)(C)C)C(=O)C1=O	i	/	0.55	-20	10*	i
O=C(NCc1ccc(Cl)cc1)c1n[nH]c([N+](=O)[O-])c1Cl	i	i	0.29	-11	6*	i
Cc1cc(C)cc(C(=O)Nc2ccc(NC(=O)Cc3ccccc3)cc2)c1	i	i	0.04	6.2*	i	i
C=CCNC(=O)COC(=O)c1ccc(Cl)c(S(=O)(=O)N(Cc2ccccc2)c2ccccc2)c1	i	i	0.29	-7	6*	i
COC(=O)c1ccc(CN2C(=O)NC(Cc3c[nH]c4ccccc34)C2=O)cc1 (configuration not stated)	i	i	-2.5	-14	i	i
Cc1ccc(S(=O)(=O)N(C)C)cc1NC(=O)COc1ccccc1C(=O)Nc1ccccc1	i	i	-0.31	-9	i	i
Cc1oc(C)c2c(=O)ccc3c(c12)OC(N)=C(C#N)C3c1ccccc1Cl (configuration not stated)	i	i	-2.1	-14	6*	i
COc1ccc(Oc2ccccc2C#N)cc1	i	i	0.2	-12	i	i
CCCCCn1c(=N)n(CC(O)COc2ccccc2OC)c2ccccc21 (configuration not stated)	i	i	-4.3*!	-26	7*!	i
Cc1ccccc1-c1nnc(SCC(=O)NC2CCCCC2)o1	i	i	0.09	-4	i	i
